These results are taken from ChEMBL document CHEMBL4706499, “PTG-0861: A novel HDAC6-selective inhibitor as a therapeutic strategy in acute myeloid leukaemia” (Eur J Med Chem, 2020).

In one data set the target is Histone deacetylase 4 (Homo sapiens, UniProt P56524). Briefly: Inhibition of recombinant full length human HDAC4 expressed in SF9 baculovirus using FAM- labelled acetylated peptide as substrate measured by Electrophoretic mobility shift assay. Background: Mobility shift assays separate free from complexed probe on a gel.
Chain of Histone deacetylase 4 (P56524 whole entry): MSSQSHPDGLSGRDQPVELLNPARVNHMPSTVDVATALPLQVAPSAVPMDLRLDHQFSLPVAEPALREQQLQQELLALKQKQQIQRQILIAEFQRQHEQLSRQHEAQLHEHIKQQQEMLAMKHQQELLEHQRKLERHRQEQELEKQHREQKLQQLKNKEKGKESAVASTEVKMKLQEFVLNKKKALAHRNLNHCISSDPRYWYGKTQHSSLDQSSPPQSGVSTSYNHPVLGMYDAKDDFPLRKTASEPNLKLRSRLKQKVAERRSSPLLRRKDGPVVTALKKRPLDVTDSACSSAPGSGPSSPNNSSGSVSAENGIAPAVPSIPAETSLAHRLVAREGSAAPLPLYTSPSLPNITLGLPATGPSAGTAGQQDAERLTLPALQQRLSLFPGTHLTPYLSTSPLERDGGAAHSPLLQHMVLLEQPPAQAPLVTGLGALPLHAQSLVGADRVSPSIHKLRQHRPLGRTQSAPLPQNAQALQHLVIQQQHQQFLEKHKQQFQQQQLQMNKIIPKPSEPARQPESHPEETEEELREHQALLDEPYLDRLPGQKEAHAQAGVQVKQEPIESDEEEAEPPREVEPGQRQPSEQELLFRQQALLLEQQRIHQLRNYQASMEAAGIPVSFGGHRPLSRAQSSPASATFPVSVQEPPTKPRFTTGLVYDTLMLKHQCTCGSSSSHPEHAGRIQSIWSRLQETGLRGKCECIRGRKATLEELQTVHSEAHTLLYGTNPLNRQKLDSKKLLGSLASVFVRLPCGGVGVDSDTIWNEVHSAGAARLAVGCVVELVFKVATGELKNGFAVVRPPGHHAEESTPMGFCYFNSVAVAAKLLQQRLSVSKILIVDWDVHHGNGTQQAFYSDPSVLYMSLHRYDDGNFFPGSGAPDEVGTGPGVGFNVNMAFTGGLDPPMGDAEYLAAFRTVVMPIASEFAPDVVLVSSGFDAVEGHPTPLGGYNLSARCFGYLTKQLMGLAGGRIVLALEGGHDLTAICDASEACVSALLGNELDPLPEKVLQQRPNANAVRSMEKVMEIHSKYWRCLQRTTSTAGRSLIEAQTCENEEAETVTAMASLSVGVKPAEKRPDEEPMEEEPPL
The test system of another data set is MM1.S. Briefly: Cytotoxicity against human MM1.S cells measured after 72 hrs by spectrophotometer method. It counts as functional, cell-based.
The test system of another data set is Fibroblast. Kind of data set: Cytotoxicity against human fibroblasts measured after 72 hrs by spectrophotometer method. The class given is cell-based.
A further data set has as its target T1, Histone deacetylase 6 (Danio rerio, UniProt F8W4B7).
T1 sequence (F8W4B7 whole entry): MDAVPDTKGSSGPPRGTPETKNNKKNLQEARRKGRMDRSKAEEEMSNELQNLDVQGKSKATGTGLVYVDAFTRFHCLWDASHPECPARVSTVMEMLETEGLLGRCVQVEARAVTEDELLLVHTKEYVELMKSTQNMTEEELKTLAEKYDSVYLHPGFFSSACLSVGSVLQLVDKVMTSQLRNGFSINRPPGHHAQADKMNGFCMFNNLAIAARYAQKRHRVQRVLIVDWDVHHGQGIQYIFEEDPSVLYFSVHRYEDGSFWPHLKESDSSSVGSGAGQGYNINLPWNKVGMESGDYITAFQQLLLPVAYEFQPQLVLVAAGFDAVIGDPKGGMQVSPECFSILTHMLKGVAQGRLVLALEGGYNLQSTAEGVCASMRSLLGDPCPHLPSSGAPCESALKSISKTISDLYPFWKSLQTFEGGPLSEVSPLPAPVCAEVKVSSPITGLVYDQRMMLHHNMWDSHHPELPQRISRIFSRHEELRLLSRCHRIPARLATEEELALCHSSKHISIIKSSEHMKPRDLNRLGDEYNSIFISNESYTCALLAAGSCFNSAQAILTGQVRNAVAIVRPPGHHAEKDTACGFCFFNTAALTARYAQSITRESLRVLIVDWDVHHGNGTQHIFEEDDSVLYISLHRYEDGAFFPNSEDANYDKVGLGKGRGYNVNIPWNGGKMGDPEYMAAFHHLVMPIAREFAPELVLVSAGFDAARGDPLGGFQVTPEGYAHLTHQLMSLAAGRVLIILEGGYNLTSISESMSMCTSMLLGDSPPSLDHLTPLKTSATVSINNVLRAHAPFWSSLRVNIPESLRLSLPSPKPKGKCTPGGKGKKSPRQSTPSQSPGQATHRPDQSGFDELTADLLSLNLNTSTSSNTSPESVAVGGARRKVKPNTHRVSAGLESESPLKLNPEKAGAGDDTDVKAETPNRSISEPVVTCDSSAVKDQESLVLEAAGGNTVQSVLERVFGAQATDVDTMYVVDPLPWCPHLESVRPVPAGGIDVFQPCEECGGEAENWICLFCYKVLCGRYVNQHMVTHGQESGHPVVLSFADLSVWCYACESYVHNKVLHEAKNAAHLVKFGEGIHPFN
Briefly: Inhibition of N-terminal 6 His-SUMO tagged Zebrafish HDAC6 CD2 domain expressed in Escherichia coli BL21(DE3) RILP pretreated for 10 mins before FITC-M344 addition and measured after 10 mins by fluorescence polarization competition assay.

A short description of data set [1]: Efflux ratio of apparent permeability in human Caco2 cells measured after 2 hrs by LC-MS/MS method. To be noted: Caco-2. The class given is ADME, cell-based. The method, boiled down:
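Bidirectional Caco-2 permeability was measured as Papp in the apical-to-basolateral and basolateral-to-apical directions. The efflux ratio was calculated from the two directional Papp values.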
Background: Caco-2 monolayers are a common model of the intestinal barrier.

A short description of data set [2]: Toxicity in CD-1 mouse assessed as visible signs of toxicity at 20 mg/kg, po measured after 5 days. The class given is organism-based. The following applies: in vivo, 120 h, time 5 day.
The next data set deals with Histone deacetylase 5 (Homo sapiens, UniProt Q9UQL6). Briefly: Inhibition of recombinant full length human HDAC5 expressed in SF9 baculovirus using FAM- labelled acetylated peptide as substrate measured by Electrophoretic mobility shift assay.
Chain of Histone deacetylase 5 (Q9UQL6 whole entry): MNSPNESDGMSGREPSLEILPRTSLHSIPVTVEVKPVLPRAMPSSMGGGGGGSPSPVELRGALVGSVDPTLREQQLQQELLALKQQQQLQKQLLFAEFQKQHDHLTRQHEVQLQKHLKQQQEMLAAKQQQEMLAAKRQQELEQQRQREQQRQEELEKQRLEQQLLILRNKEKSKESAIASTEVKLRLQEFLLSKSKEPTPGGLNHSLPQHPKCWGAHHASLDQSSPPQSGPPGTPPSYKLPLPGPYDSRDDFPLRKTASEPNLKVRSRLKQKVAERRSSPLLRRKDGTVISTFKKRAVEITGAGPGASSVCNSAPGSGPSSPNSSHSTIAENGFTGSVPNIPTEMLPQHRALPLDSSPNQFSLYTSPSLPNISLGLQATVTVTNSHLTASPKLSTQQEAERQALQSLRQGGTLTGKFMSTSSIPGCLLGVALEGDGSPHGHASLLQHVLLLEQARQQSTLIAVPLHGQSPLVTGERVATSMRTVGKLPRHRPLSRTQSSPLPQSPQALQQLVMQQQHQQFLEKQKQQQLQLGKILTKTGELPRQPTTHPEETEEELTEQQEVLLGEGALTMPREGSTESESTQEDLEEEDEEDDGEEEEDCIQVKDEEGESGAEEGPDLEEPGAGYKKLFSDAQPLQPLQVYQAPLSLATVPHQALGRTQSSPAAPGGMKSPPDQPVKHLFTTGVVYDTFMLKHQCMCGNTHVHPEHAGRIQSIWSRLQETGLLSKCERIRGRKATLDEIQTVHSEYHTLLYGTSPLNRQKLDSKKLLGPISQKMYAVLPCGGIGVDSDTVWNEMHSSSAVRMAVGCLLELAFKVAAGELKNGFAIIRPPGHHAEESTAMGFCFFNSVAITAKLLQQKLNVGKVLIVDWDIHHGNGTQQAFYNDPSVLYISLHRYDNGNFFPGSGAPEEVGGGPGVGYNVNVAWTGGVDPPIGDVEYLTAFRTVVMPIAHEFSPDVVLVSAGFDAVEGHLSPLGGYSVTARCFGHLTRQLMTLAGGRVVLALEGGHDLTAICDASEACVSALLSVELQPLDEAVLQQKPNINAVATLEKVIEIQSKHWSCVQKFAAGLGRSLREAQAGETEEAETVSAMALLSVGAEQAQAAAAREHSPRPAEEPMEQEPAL
The subject of data set [3] is MV4-11. Briefly: Induction of apoptosis in human MV4-11 cells assessed as late apoptotic cells at 2 microM measured after 18 hrs by Annexin V/Propidium iodide stain based Flow cytometry assay (reference value: 4.91%). It counts as functional.
Data set [4] can be described thus: Glutathione reactivity at pH 7.4 assessed as compound remaining measured after 120 mins by LC-MS/MS method. It counts as physicochemical. The following applies: glutathione solution, read-out: Stabilty.
The subject of data set [5] is MV4-11. Kind of data set: Induction of apoptosis in human MV4-11 cells assessed as viable cells at 2 microM measured after 18 hrs by Annexin V/Propidium iodide stain based Flow cytometry assay (reference value: 53.27%). It counts as functional. The following applies: read-out: Activity. (Flow cytometry measures light scatter and fluorescence of single cells or particles in a stream.)

Data set [6] relates to MV4-11. Briefly: Induction of apoptosis in human MV4-11 cells assessed as late apoptotic cells at 0.5 microM measured after 18 hrs by Annexin V/Propidium iodide stain based Flow cytometry assay (reference value: 4.91%). It counts as functional.
Data set [7] in a line: Glutathione reactivity at pH 7.4 assessed as compound remaining measured by LC-MS/MS method. The class given is physicochemical.
The subject of data set [8] is MV4-11. Briefly: Induction of apoptosis in human MV4-11 cells assessed as viable cells at 0.25 microM measured after 18 hrs by Annexin V/Propidium iodide stain based Flow cytometry assay (reference value: 53.27%). The following applies: read-out: Activity. The class given is functional.
Another data set concerns the target Histone deacetylase 9 (Homo sapiens, UniProt Q9UKV0). Briefly: Inhibition of recombinant full length human HDAC9 expressed in SF9 baculovirus using FAM- labelled acetylated peptide as substrate measured by Electrophoretic mobility shift assay.
A short description of data set [9]: Glutathione reactivity at pH 7.4 assessed as compound remaining measured after 60 mins by LC-MS/MS method. The class given is physicochemical. The following applies: glutathione solution, read-out: Stabilty.
Data set [10] can be described thus: Intrinsic clearance in mouse hepatocytes assessed per 10^6 cells measured after 120 mins by LC/MS/MS method. The class given is ADME, cell-based, Hepatocyte. The following applies: read-out: CLH.

The term IC50 denotes the point on the concentration scale where inhibition reaches its midpoint. What is called efflux ratio is the permeability from basolateral to apical divided by that in the opposite direction, in the common usage.

Chain of Histone deacetylase 9 (Q9UKV0 whole entry): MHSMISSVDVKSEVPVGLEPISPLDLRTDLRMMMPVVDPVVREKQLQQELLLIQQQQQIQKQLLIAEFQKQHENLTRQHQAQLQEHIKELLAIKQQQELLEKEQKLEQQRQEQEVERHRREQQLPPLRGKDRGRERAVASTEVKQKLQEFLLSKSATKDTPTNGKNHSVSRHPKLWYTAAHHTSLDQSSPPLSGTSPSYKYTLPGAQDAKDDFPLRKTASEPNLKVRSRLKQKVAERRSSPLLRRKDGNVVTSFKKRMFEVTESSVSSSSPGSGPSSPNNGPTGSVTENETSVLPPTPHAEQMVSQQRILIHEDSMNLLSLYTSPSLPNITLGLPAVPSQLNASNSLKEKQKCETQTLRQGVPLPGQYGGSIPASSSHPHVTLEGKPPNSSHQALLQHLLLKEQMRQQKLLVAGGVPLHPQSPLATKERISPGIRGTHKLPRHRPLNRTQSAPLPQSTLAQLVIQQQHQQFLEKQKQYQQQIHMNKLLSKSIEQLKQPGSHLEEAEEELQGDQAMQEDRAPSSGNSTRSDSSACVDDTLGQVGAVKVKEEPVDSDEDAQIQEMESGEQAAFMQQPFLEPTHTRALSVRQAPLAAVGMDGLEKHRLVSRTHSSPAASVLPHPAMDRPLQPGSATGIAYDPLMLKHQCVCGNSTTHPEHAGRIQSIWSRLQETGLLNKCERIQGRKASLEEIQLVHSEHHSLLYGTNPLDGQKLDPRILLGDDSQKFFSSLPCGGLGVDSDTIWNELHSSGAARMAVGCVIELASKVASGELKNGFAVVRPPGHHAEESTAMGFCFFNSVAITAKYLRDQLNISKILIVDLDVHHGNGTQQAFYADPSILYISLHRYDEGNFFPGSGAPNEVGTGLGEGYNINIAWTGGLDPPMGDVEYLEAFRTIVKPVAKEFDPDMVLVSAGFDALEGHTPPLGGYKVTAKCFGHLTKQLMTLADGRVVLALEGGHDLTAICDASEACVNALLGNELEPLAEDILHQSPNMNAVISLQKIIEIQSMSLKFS

As for `O=C(NO)c1ccc(CNC(=O)c2c(F)c(F)c(F)c(F)c2F)cc1`, the half-maximal inhibitory concentration (IC50) is above 1 µM at Histone deacetylase 4; 1.9 µM with MM1.S; 11.5 µM with Fibroblast; 0.074 µM on Histone deacetylase 6; above 1 µM on Histone deacetylase 5; above 1 µM on Histone deacetylase 9. For the same compound, the efflux ratio at 2 h in data set [1] is 0.71. Also, the Activity result was “Non-Toxic” in data set [2], 15.93% with MV4-11 [3] and 7.46% in the data set on MV4-11 [6]. Moreover, the remaining at 2 h in [4] came to 97.1%. For the same compound, the viability at 2 µM in the data set with MV4-11 [5] was found to be 20.2%. Besides, the Stabilty in data set [7] was 100%. In the data set with MV4-11 [8], the viability at 0.25 µM worked out at 52.3%. In addition, in data set [9], the remaining at 1 h turned out to be 98%. For the same compound, in data set [10], the hepatocyte CLint was determined as 27.3 µL/min/1e6 cells.
